Test results: ChEMBL document CHEMBL5500359, “Identification of a new bisindolinone arresting IGROV1 cells proliferation” (Eur J Med Chem, 2024)
Calls of active or inactive are those of the source. The rule behind the calls is not given here.

Experiments:
[1] = Upregulation of histone H2/H3 acetylation in human IGROV-1 cells incubated for 6 hrs by Western blot analysis relative to control; format: functional
Method in brief: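 IGROV1 seeded 1.5×10^4 cells/cm², after 48 h exposed 6 h to 5 μM final; histones acid-extracted (0.4 N H2SO4) from nuclei isolated with 10 mM butyrate washes, acetone-precipitated, 15% SDS-PAGE, blotted with anti-acetyl-lysine; densitometry normalized to histone H1, percent of vehicle, mean ± SD of three experiments.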

[2] = tested on: CNS carcinoma cell; assay: Cell growth inhibition of human CNS carcinoma cells incubated for 48 hrs by SRB assay; format: functional
Method in brief: (§1)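 NCI-60 five-concentration screen: lines seeded 5×10^3–4×10^4 cells/well depending on line; compound diluted in fresh medium at scalar concentrations 0–100 or 0–1000 μM; 48 h exposure, in situ fixation, sulforhodamine B protein staining, optical density read; GI50, TGI and LC50 per NCI procedures; panel mean = mean graph midpoint.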

[3] = tested on: IGROV-1; assay: Downregulation of CCND1 mRNA level in human IGROV-1 cells at 5 uM pretreated for 24 hrs followed by UV exposure for 6 hrs by qRT-PCR analysis; format: functional, cell-based; settings: time 30.0 hrs
Method in brief: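 IGROV1 pretreated 24 h with 5 μM then UV-irradiated (7.5 W lamp, 3 min); CCND1 and RAD51 mRNA by qRT-PCR after column RNA extraction and reverse transcription, fold change versus vehicle; at least triplicate, Student's t-test.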

[4] = tested on: CNS carcinoma cell; assay: Cytostatic activity against human CNS carcinoma cells incubated for 48 hrs by SRB assay; format: functional; method in brief: as §1
[5] = tested on: IGROV-1; assay: Cytotoxicity against human IGROV-1 cells assessed as reduction in cell viability incubated for 24 hrs by MTT assay; format: functional, cell-based; settings: IGROV-1, 24 h
Method in brief: (§2)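 IGROV1 and HDFa in RPMI 1640 + 10% FCS, 2 mM glutamine, 37 °C, 5% CO2; seeded 1.5×10^4/well, after 24 h exposed 24 h to 0.010–500 μM (DMSO ≤0.1%). MTT 0.2 mg/mL in PBS 2 h at 37 °C, absorbance 570 nm; IC50 from dose-response, three independent experiments each in triplicate; SI = HDFa IC50/IGROV1 IC50.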

[6] = tested on: IGROV-1; assay: Downregulation of CCND1 mRNA level in human IGROV-1 cells at 5 uM incubated for 6 hrs by RT-PCR analysis; format: functional, cell-based
Method in brief: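 IGROV1 given 5 μM versus vehicle; RNA extracted by spin column, reverse transcribed, CCND1, CDKN1A and ITAG5 transcripts quantified by qRT-PCR as fold change versus vehicle; at least triplicate, Student's t-test, p<0.05.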

[7] = tested on: Melanoma cell line; assay: […] against human Melanoma cells incubated for 48 hrs by SRB assay; format: functional; settings: read-out: LC50 (the source's name)
Method in brief: (§3)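 NCI DTP five-concentration screen. Cells were seeded at 5 × 10³–4 × 10⁴ cells/well, depending on the line. Compounds were diluted in fresh medium and added at scalar concentrations over 0–1000 µM or 0–100 µM. After 48 h the cells were fixed in situ, stained with sulforhodamine B, and optical density was read. GI50, TGI and LC50 were derived by NCI procedures, and the panel mean is the mean graph midpoint.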

[8] = tested on: IGROV-1; assay: Antiproliferative activity against human IGROV-1 cells assessed as doubling time at 5 uM incubated for 24 to 48 hrs (reference value: 23.9 +/- 2.4 hrs); format: functional; settings: time 24-48 hrs
Method in brief: (§4)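 Quantitative phase imaging on IGROV1 seeded 4×10^3/well, 24 h later given 5 μM (six replicates; DMSO ≤0.1% final). Images hourly for 2 days at 37 °C, 5% CO2. Cell count and confluence normalized to experiment start; doubling time derived from growth.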

[9] = tested on: Colon carcinoma cell; assay: Cytotoxicity against human Colon carcinoma cells incubated for 48 hrs by SRB assay; format: functional; method in brief: as §1
[10] = tested on: IGROV-1; assay: Effect on p21 level in human IGROV-1 cells at 5 uM incubated for 6 hrs by Western blot analysis; format: functional, cell-based
[11] = tested on: Panel NCI-60 (60 carcinoma cell lines); assay: Cytostatic activity against human Panel NCI-60 (60 carcinoma cell lines) incubated for 48 hrs by SRB assay; format: functional; method in brief: as §1
[12] = tested on: IGROV-1; assay: Induction of cell cycle arrest in human IGROV-1 cells assessed as decrease in cell accumulation at G2/M phase at 5 uM incubated for 24 hrs by PI staining based flow cytometry relative to control; format: functional; set-up: scale not given: the % may be the effect or the level left
Method in brief: (§5)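 IGROV1 plated 2×10^4 cells/cm², after 24 h given 5 μM for 24 h; cells detached, PBS-washed, stained 30 min at room temperature in dark with 50 μg/mL propidium iodide, 10 μg/mL RNase, 0.01% Igepal, 0.1% sodium citrate; DNA content by flow cytometry, phase percentages versus untreated.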

[13] = tested on: Panel NCI-60 (60 carcinoma cell lines); assay: Cell growth inhibition of human Panel NCI-60 (60 carcinoma cell lines) incubated for 48 hrs by SRB assay; format: functional; method in brief: as §1
[14] = Selectivity index, ratio of IC50 for human HDFa cells to IC50 for human IGROV-1 cells; format: functional; method in brief: as §2
[15] = tested on: IGROV-1; assay: Induction of cell cycle arrest in human IGROV-1 cells assessed as decrease in cell accumulation at S phase at 5 uM incubated for 24 hrs by PI staining based flow cytometry relative to control; format: functional; set-up: scale not given: the % may be the effect or the level left; method in brief: as §5
[16] = tested on: Ovarian cancer cell line; assay: Cytotoxicity against human Ovarian cancer cells incubated for 48 hrs by SRB assay; format: functional; method in brief: as §1
[17] = tested on: Melanoma cell line; assay: Cell growth inhibition of human Melanoma cells incubated for 48 hrs by SRB assay; format: functional; method in brief: as §1
[18] = Cytostatic activity against human Leukemia cancer cells incubated for 48 hrs by SRB assay; format: functional, Leukemia cell; method in brief: as §1
[19] = tested on: IGROV-1; assay: Antiproliferative activity against human IGROV-1 cells at 5 uM incubated upto 48 hrs by quantitative phase imaging microscopy; format: functional, cell-based; method in brief: as §4
[20] = tested on: NSCLC; assay: Cell growth inhibition of human NSCLC cells incubated for 48 hrs by SRB assay; format: functional; method in brief: as §1
[21] = tested on: IGROV-1; assay: Induction of cell cycle arrest in human IGROV-1 cells assessed as increase in cell accumulation at G0/G1 phase at 5 uM incubated for 24 hrs by PI staining based flow cytometry relative to control; format: functional; method in brief: as §5
[22] = tested on: IGROV-1; assay: Downregulation of CCND1 level in human IGROV-1 cells at 5 uM pretreated for 24 hrs followed by UV exposure for 6 hrs by Western blot analysis; format: functional, cell-based; settings: time 30.0 hrs
Method in brief: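 IGROV1 pretreated 24 h with 5 μM, then UV-irradiated with a 7.5 W lamp for 3 min; UV alone as positive control. Cyclin D1 and RAD51 by RIPA-lysate Western blot normalized to α-tubulin; γH2AX by acid-extracted histone blot normalized to H1; percent of vehicle, mean ± SD, three experiments.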

[23] = tested on: Prostatic carcinoma cell; assay: Cell growth inhibition of human Prostate carcinoma cells incubated for 48 hrs by SRB assay; format: functional; method in brief: as §1
[24] = tested on: Breast cancer cell line; assay: Cytotoxicity against human Breast cancer cells incubated for 48 hrs by SRB assay; format: functional; method in brief: as §1
[25] = tested on: Ovarian cancer cell line; assay: Cytostatic activity against human Ovarian cancer cells incubated for 48 hrs by SRB assay; format: functional; method in brief: as §1
[26] = tested on: Renal cancer cell line; assay: Cell growth inhibition of human Renal cancer cells incubated for 48 hrs by SRB assay; format: functional; method in brief: as §1
[27] = Cytotoxicity against human Leukemia cancer cells incubated for 48 hrs by SRB assay; format: functional; settings: Leukemia cell, read-out: LC50 (the source's name); method in brief: as §3
[28] = Cell growth inhibition of human Leukemia cancer cells incubated for 48 hrs by SRB assay; format: functional; method in brief: as §1
[29] = tested on: Colon carcinoma cell; assay: Cytostatic activity against human Colon carcinoma cells incubated for 48 hrs by SRB assay; format: functional; method in brief: as §1
[30] = tested on: Renal cancer cell line; assay: Cytostatic activity against human Renal cancer cells incubated for 48 hrs by SRB assay; format: functional; method in brief: as §1

Question: With `CC(C)(C)c1cc(/C=C2/C(=O)Nc3cc(Cl)ccc32)c(O)c(/C=C2/C(=O)Nc3cc(Cl)ccc32)c1` as the molecule, how does the Activity [1] read?
Answer: 55.2%

Question: And the GI50 [2]?
Answer: 2.75 µM

Question: What about the Activity [3] of the same molecule?
Answer: Active

Question: What about the GI [4] of the same molecule?
Answer: 11.75 µM

Question: What about the IC50 [5] of the same molecule?
Answer: 6.06 µM

Question: What about the Activity [6] of the same molecule?
Answer: Active

Question: What about the CC50 [7] of the same molecule?
Answer: 8.51 µM

Question: And the Time [8]?
Answer: 113.3 h

Question: What about the GI [9] of the same molecule?
Answer: 37.15 µM

Question: And the Activity [10]?
Answer: inactive

Question: What about the GI [11] of the same molecule?
Answer: 12.02 µM

Question: What about the Activity [12] of the same molecule?
Answer: 11.9%

Question: What about the GI50 [13] of the same molecule?
Answer: 3.02 µM

Question: And the Ratio IC50 [14]?
Answer: 3.64

Question: And the Activity [15]?
Answer: 21.2%

Question: And the GI [16]?
Answer: 30.9 µM

Question: What about the GI [17] of the same molecule?
Answer: 2.82 µM

Question: What about the GI [18] of the same molecule?
Answer: 18.62 µM

Question: And the Activity [19]?
Answer: Active

Question: And the GI [20]?
Answer: 3.63 µM

Question: What about the Activity [21] of the same molecule?
Answer: 13.4%

Question: What about the Activity [22] of the same molecule?
Answer: Active

Question: What about the GI [23] of the same molecule?
Answer: 3.63 µM

Question: And the GI [24]?
Answer: 48.98 µM

Question: And the TGI [25]?
Answer: 10 µM

Question: And the GI50 [26]?
Answer: 2.69 µM

Question: And the CC50 [27]?
Answer: 97.7 µM

Question: What about the GI50 [28] of the same molecule?
Answer: 2.45 µM

Question: And the TGI [29]?
Answer: 13.2 µM

Question: What about the GI [30] of the same molecule?
Answer: 11.22 µM
